Assay results taken from ChEMBL document CHEMBL1153378, “Synthesis and evaluation of myxochelin analogues as antimetastatic agents” (Bioorg Med Chem, 2009).
Calls of active or inactive are those of the source. The rule behind the calls is not given here.

How the values were obtained:
[1] = Antiinvasive activity against mouse 26-L5 cells assessed as inhibition of cell invasion by Matrigel assay; format: functional, cell-based
[2] = Cytotoxicity against mouse 26-L5 cells after 24 hrs; format: functional, cell-based
In short: (§1)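 Murine colon 26-L5 carcinoma cells at 1 × 10⁴ cells/well in RPMI with 10% FCS and L-glutamine, exposed to test compound at various concentrations (DMSO solutions) for 24 h. Wells PBS-washed, crystal violet stain 30 min, dye extracted with 30% acetic acid, absorbance read at 590 nm. Mean ± SD; Student's two-tailed t-test vs control.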

[3] = Cytotoxicity against mouse 26-L5 cells at 7.5 uM after 24 hrs; format: functional; in short: as §1
[4] = Antiinvasive activity against mouse 26-L5 cells assessed as inhibition of cell invasion at 2.5 uM by Matrigel assay; format: functional
[5] = biological target: 72 kDa type IV collagenase (Mus musculus) (UniProt P33434); test: Inhibition of MMP2 in mouse 26-L5 cells at 0.25 uM by gelatin based zymography assay; format: cell-based
In short: (§2)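 Gelatin zymography: conditioned medium of colon 26-L5 cells run non-reducing on 10% SDS–PAGE with 0.1% gelatin. Gels rinsed twice 1 h at room temperature (50 mM Tris–HCl, 2.5% Triton X-100, 5 mM CaCl₂, 0.05% NaN₃), strips incubated 24 h at 37 °C in reaction buffer with test compound at various concentrations, then Coomassie stained. Mean ± SD, two-tailed t-test.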

[6] = biological target: Matrix metalloproteinase-9 (Mus musculus) (UniProt P41245); test: Inhibition of MMP9 in mouse 26-L5 cells at 0.25 uM by gelatin based zymography assay; format: cell-based; in short: as §2
[7] = Antimetastatic activity against mouse 26-L5 cells xenografted BALB/c mouse assessed as inhibition of lung tumor metastasis at 50 mg/kg, ip dosed once daily for 14 days; format: functional; settings: 336 h, route intraperitoneal
In short: (§3)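 BALB/c mice injected iv via tail vein with colon 26-L5 cells in cold PBS; compound given ip at 50 mg/kg (1 mg/mouse in 200 µL PBS); controls received 200 µL PBS. Body weight followed; mice killed 14 days after inoculation, lungs fixed in Bouin's solution, surface colonies counted under dissecting microscope. Student's two-tailed t-test.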

[8] = test system: Mus musculus; test: Toxicity in mouse 26-L5 cells xenografted BALB/c mouse assessed as body weight loss at 50 mg/kg, ip dosed once daily for 14 days; format: organism-based; parameters: dose 50 mg/kg, route intraperitoneal; settings: in vivo, 336 h; in short: as §3
[9] = species on record: Mus musculus; test: Inhibition of cell migration of mouse 26-L5 cells at 2.5 uM by Matrigel assay; format: functional
[10] = species on record: Mus musculus; test: Inhibition of mouse 26-L5 cells adhesion to extracellular matrix proteins at 2.5 uM after 24 hrs by crystal violet assay; format: functional
In short: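 Colon 26-L5 cells pre-treated with compound 24 h at 37 °C, 5% CO₂, then resuspended in RPMI/10% FCS/L-glutamine and seeded at 4 × 10⁴ cells/well on fibronectin- or Matrigel-coated wells. Attachment 1 h at 37 °C; non-adherent cells aspirated; adherent cells fixed in 20% formalin 4 °C 1 h, crystal violet stained 30 min. Mean ± SD, two-tailed t-test.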

[11] = Cytotoxicity against mouse 26-L5 cells at 5.6 uM after 24 hrs; format: functional; in short: as §1
[12] = biological target: 72 kDa type IV collagenase (Mus musculus) (UniProt P33434); test: Inhibition of MMP2 in mouse 26-L5 cells at 2.5 uM by gelatin based zymography assay; format: cell-based; in short: as §2
[13] = biological target: Matrix metalloproteinase-9 (Mus musculus) (UniProt P41245); test: Inhibition of MMP9 in mouse 26-L5 cells at 2.5 uM by gelatin based zymography assay; format: cell-based; in short: as §2

Chain of Matrix metalloproteinase-9 (Mus musculus) (P41245 whole entry): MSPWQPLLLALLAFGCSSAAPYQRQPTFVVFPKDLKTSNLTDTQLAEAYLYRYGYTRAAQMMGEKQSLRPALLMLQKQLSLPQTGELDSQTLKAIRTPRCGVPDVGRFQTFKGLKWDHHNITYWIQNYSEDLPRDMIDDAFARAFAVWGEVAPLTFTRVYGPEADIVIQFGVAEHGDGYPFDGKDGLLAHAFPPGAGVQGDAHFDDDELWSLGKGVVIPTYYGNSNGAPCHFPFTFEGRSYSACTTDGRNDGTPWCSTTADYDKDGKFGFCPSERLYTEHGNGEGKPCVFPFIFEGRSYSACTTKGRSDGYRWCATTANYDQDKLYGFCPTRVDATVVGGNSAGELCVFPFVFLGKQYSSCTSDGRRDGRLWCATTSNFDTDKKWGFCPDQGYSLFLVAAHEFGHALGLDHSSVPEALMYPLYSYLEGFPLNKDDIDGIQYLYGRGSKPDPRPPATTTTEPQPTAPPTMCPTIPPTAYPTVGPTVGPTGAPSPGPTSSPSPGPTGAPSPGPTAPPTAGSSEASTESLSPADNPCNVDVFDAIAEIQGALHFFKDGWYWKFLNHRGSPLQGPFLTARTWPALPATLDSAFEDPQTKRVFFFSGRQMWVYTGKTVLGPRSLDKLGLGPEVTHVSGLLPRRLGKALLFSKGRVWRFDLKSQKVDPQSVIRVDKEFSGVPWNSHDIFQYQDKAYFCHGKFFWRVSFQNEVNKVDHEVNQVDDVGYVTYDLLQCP
Chain of 72 kDa type IV collagenase (Mus musculus) (P33434 whole entry): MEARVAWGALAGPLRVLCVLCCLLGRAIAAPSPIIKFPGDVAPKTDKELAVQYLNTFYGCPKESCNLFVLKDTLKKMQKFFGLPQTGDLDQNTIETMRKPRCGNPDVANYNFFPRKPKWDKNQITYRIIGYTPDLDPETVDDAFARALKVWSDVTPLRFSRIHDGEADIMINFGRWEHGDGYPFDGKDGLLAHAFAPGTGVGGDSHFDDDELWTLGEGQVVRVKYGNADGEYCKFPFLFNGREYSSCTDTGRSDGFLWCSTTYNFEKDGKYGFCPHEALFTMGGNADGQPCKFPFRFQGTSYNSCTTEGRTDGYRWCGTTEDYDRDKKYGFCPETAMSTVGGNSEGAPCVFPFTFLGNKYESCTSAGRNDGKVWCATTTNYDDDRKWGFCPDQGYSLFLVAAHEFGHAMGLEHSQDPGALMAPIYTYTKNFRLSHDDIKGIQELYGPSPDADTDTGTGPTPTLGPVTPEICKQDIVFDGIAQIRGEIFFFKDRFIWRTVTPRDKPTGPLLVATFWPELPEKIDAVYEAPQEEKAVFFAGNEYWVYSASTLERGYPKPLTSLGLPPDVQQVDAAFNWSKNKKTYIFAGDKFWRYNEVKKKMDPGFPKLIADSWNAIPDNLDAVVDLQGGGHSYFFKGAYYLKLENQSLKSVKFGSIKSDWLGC

Row | IC50 [1] [nM] | SMILES | IC50 [2] [nM] | inhibition at 7.5 µM [3] [%] | inhibition at 2.5 µM [4] [%] | further results
1 | 980 | O=C(NCCCC[C@H](NC(=O)c1cccc(O)c1O)C(=O)NO)c1cccc(O)c1O | > 7500 | 0 | – | –
2 | > 2500 | N#C[C@H](CCCCNC(=O)c1cccc(O)c1O)NC(=O)c1cccc(O)c1O | 7500 | – | 45 | –
3 | 91 | NC(=O)[C@H](CCCCNC(=O)c1cccc(O)c1O)NC(=O)c1cccc(O)c1O | > 7500 | 0 | – | inhibition [5]: 44%; inhibition [6]: 33%; inhibition in vivo at 50 mg/kg [7]: 35%; Activity [8]: Non-toxic; inhibition [9]: inactive; inhibition [10]: inactive
4 | > 2500 | COC(=O)[C@H](CCCCNC(=O)c1cccc(OC)c1OC)NC(=O)c1cccc(OC)c1OC | > 7500 | 0 | 25 | –
5 | > 2500 | COC(=O)[C@H](CCNC(=O)c1cccc(O)c1O)NC(=O)c1cccc(O)c1O | > 7500 | 13 | 40 | –
6 | 520 | O=C(NCCCC[C@@H](CNC(=O)c1cccc(O)c1O)NC(=O)c1cccc(O)c1O)c1cccc(O)c1O | > 5600 | – | – | inhibition at 5.6 µM [11]: 0%
7 | > 2500 | O=C(NCCCC[C@H](NC(=O)c1cccc(O)c1O)C(=O)O)c1cccc(O)c1O | > 7500 | 0 | 30 | –
8 | 2500 | COC(=O)[C@H](CCCNC(=O)c1cccc(O)c1O)NC(=O)c1cccc(O)c1O | > 7500 | 45 | – | –
9 | > 2500 | COC(=O)[C@H](CCCCNC(=O)c1ccccc1)NC(=O)c1cccc(O)c1O | > 7500 | 0 | 0 | –
10 | 2200 | O=C(NCCCC[C@H](CO)NC(=O)c1cccc(O)c1O)c1cccc(O)c1O | > 7500 | 30 | – | –
11 | 2400 | COC(=O)[C@H](CCCCNC(=O)c1cccc(O)c1O)NC(C)=O | > 7500 | 0 | – | –
12 | 1000 | COC(=O)[C@H](CCCCNC(=O)c1cccc(O)c1O)NC(=O)c1ccccc1 | > 7500 | 0 | – | –
13 | 730 | NC[C@H](CCCCNC(=O)c1cccc(O)c1O)NC(=O)c1cccc(O)c1O | > 7500 | 40 | – | –
14 | 1700 | COC(=O)[C@H](CCCCCNC(=O)c1cccc(O)c1O)NC(=O)c1cccc(O)c1O | 1600 | – | – | –
15 | 590 | O=C(NCCCC[C@@H](CO)NC(=O)c1cccc(O)c1O)c1cccc(O)c1O | > 7500 | 20 | – | inhibition [12]: 35%; inhibition [13]: 39%; inhibition [9]: inactive; inhibition [10]: inactive
16 | > 2500 | O=C(NCCCCCNC(=O)c1cccc(O)c1O)c1cccc(O)c1O | 2700 | – | 45 | –
17 | 1500 | COC(=O)[C@H](CCCCNC(=O)c1cccc(O)c1O)NC(=O)c1cccc(O)c1O | > 7500 | 10 | – | –
18 | 260 | NC(=O)[C@H](CCCCNC(=O)c1cccc(O)c1O)NC(=O)c1ccccc1 | > 7500 | 0 | – | –
